# Data published in ChEMBL document CHEMBL4513216, “Probing the Open Global Health Chemical Diversity Library for Multistage-Active Starting Points for Next-Generation Antimalarials” (ACS Infect Dis, 2020).
# Experiment: Toxicity liver stage against HepG2, at 10uM
# Type: cell-based
# Set-up: test concentration 10 uM, cell line HepG2-A16-CD81EGFP
# Settings: human, HepG2-A16-CD81EGFP cells; read-out: INHIBITION
# Procedure, shortened: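 Uninfected HepG2-A16-CD81EGFP cells, 3 × 10^3 per well, 1536-well, plated on prespotted compound at 10 μM final, parasite-free screening media added to match infected plates; puromycin 10 μM positive, DMSO 0.5% negative; run in parallel with 48 h PbLuc assay at 37 °C, 5% CO2; viability by CellTiter-Glo luminescence, normalized to controls.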
row,Compound,cytotoxicity at 10 µM [%]
1,COC(=O)C1CCN(C(=O)c2nnc3ccc(C)cc3n2)CC1,11.7
2,Cc1cc(C)c2cc(CNCc3cccnc3)c3nn(C)c(=O)n3c2c1,-6.11
3,c1coc(-c2[nH]c3ncccc3c2CN2CCCOCC2)c1,-5.44
4,CNc1nc(C)c(C(=O)N2CCCCC2CN2CCCCCC2)s1 (centres undefined),-2.5
5,CCc1nc(Cn2nc(COC)oc2=O)cs1,-43.4
6,CCN(C)S(=O)(=O)N1CCC(C(O)c2ccc(Cl)cc2)CC1 (centres undefined),5.84
7,Cc1cn2c(n1)C(CNCc1cnn3ccccc13)CCC2 (centres undefined),1.78
8,CC(C)COC(=O)N1CCN(C(=O)c2ccc3nccn3c2)CC1,12.6
9,Cc1ccc2cccc(C(=O)NCC3CCN(C(C)C)C3)c2n1 (centres undefined),-9.97
10,CCC1CN(CCCNS(C)(=O)=O)c2ccccc2O1 (centres undefined),-7.03
11,CN(CC(=O)NS(=O)(=O)c1ccc(F)cc1)Cc1ccccc1,14.3
12,CNS(=O)(=O)c1ccc(CNC(=O)N2CCOC(C)C2)cc1 (centres undefined),9.15
13,O=C(Cc1ccon1)N1CCN(c2ccc(F)cc2Cl)CC1,1.02
14,CC(C)Cc1noc(CN(C)C2CCCC2)n1,0.274
15,CC(=O)N1CCN(C(=O)CN2CCCC2c2c(C)nn(C)c2C)CC1 (centres undefined),6.34
16,Fc1cccc(CNc2cncc(-n3cccn3)n2)c1,0.959
17,CCN(C1CCN(C(=O)c2cccc(Cl)c2)CC1)S(C)(=O)=O,0.209
18,Cc1ccc(S(=O)(=O)NCc2cnn(C)c2)c(F)c1,-13
19,COCCOCC(=O)NC(C#N)c1cc(Cl)cc(Cl)c1 (centres undefined),8.31
20,CC(NC(=O)c1cccs1)C(=O)NS(=O)(=O)c1cccc(C#N)c1 (centres undefined),-7.23
21,CC(CC(=O)N1CCCS1(=O)=O)c1ccccc1C(F)(F)F (centres undefined),8.92
22,CC(=O)NCCNC(=O)c1cc(C)ccc1SC1CCCC1,-41.5

row,Compound,cytotoxicity at 10 µM [%]
1,CS(=O)(=O)Cc1cc(Cl)c2c(c1)OCCCO2,-2.55
2,COC(=O)c1ccc(N(C)C2CCC2)nn1,19.8
3,CCN(C)c1ccc(CNS(=O)(=O)C2CCOCC2)cc1F,10.3
4,COc1ccc(C(=O)N(C)Cc2cccc(C#N)c2)c(OC)c1OC,-17.1
5,O=C(NCC(O)c1cccc(F)c1)c1cccnc1O (centres undefined),-1.68
6,CCC1=N[C@@]2(CC[C@@H]3CN(C(=O)NCc4ccccc4)C[C@@H]32)C(=O)N1,-10.3
7,CC[C@@H](CO)Nc1cc(-c2cn[nH]c2)ncn1,-4.78
8,CN1CCCN(c2nccc(-c3cncnc3C3CCCCC3)n2)CC1,-6.25
9,Cc1nc(C(C)C)ncc1C(=O)N1CCc2c(nc(N(C)C)[nH]c2=O)C1,14.3
10,COC(C)(C)C(=O)N[C@H]1CN(c2nccnc2N(C)C)C[C@@H]1C(C)C,4.24
11,O=C(CN1CCCC1c1nc2cc(F)ccc2[nH]1)NCc1ccccn1 (centres undefined),-0.748
12,CCC[C@H]1CN(CCS(C)(=O)=O)C[C@@H]1NC(=O)c1cc(CC)on1,-2.42
13,Cn1ncc2c(N[C@H]3CCCC[C@@H]3O)nc(C(C)(C)C)nc21,-21.5
14,c1cncc(CCc2nc(C3CC3)nn2-c2ccc3c(c2)OCCO3)c1,-0.833
15,COc1ccc(C(=O)N2CCC(Oc3ccccc3)(C(=O)O)CC2)o1,11.6
16,Cc1cc(=O)[nH]c(SCC(=O)N(C)CC2Cc3ccccc3CN2C)n1 (centres undefined),-1.96
17,CCCc1n[nH]c(C2CN(Cc3nnc(C4CC4)n3C)CCO2)n1 (centres undefined),-2.36
18,O=C([C@@H]1C[C@@H]2CCN(CCc3ccccc3)C[C@H]2O1)N1CCCC1,0.307
19,O=C(NC1CCC1)[C@@H]1C[C@@H]2CCN(Cc3cccs3)C[C@@H]2O1,5.38
20,CN1CCN(C(=O)c2nc3c(o2)CN(C(=O)c2cccnc2)C3)CC1,-7.06
21,Cc1nc(CO[C@@H]2CN(Cc3cnn(C)c3)[C@@H]3COC[C@@H]32)cs1,-7.06
22,Cc1ccc(CN2CCC3(CC2)CC(c2cccnc2)CO3)s1 (centres undefined),-9.7
